Measurements from ChEMBL document CHEMBL2417395, “Synthesis and biological evaluation of novobiocin analogues as potential heat shock protein 90 inhibitors” (Bioorg Med Chem, 2013).
The source made the active and inactive calls. No cut-off for these calls is given here.

How the values were obtained:
SK-BR-3 [1] = experiment: Cytotoxicity against human SKBR3 cells assessed as growth inhibition at 100 uM after 18 hrs by capillary-based flow cytometric analysis; format: functional, cell-based
In short: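 Short-term viability: SKBR3 cells exposed overnight under the same conditions as the surface-HER2 screen, then stained with a DNA-staining viability reagent; viable cell number counted by capillary flow cytometry.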

MCF7 = experiment: Cytotoxicity against ER-positive human MCF7 cells expressing low level of HER2 after 3 days by MTT assay; format: functional, cell-based; settings: MCF7, 72 h
In short: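 MCF-7 seeded 2,000 cells/well, serial dilutions added after 24 h, 72 h exposure; MTT at 500 µg/mL final, 3 h at 37 °C, formazan dissolved in DMSO, absorbance 570 nm minus 650 nm background. Triplicates, at least two experiments; IC50 = concentration cutting viable signal by 50% of DMSO control.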

SK-BR-3 [2] = experiment: Cytotoxicity against ER-negative human SKBR3 cells expressing high level of HER2 after 3 days by MTT assay; format: functional, cell-based; settings: SK-BR-3, 72 h
In short: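 SKBR3 cells in RPMI 1640 with 10% FBS exposed to serial dilutions for 3 days; MTT dye-reduction read-out of relative viable cell number. IC50 taken as concentration giving 50% reduction versus DMSO-treated cells.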

Heat shock protein HSP90 [3] = molecular target: T1, Heat shock protein HSP90 (Homo sapiens, UniProt P07900+P08238); experiment: Inhibition of HSP90 in human MCF7 cells assessed as depletion of cell surface HER2 protein level after 18 hrs by flow cytometry
Heat shock protein HSP90 [4] = molecular target: T1, Heat shock protein HSP90; experiment: Inhibition of HSP90 in human SKBR3 cells assessed as depletion of cell surface HER2 protein level at 100 uM after 18 hrs by immunofluorescence-based flow cytometric analysis relative to control; settings: SK-BR-3
In short: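 SKBR3 cells treated 18 h at 100 µM (controls: DMSO, GA 0.5 µM, NB 500 µM), trypsinized, blocked in goat serum/PBA (pH 7.6) on ice, anti-HER2 20 µg/mL 30 min then Alexa 488 secondary 2 µg/mL 20 min on ice; mean fluorescence intensity by flow cytometry, isotype antibody control.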

Heat shock protein HSP90 [5] = molecular target: T1, Heat shock protein HSP90; experiment: Inhibition of HSP90 in human MCF7 cells assessed as depletion of total HER2 protein level at 50 uM after 18 hrs by Western blot analysis relative to control; format: cell-based
In short: (§1)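 MCF-7 cells at 70% confluence treated 18 h; floating plus trypsinized cells pooled, lysed in NP-40 buffer (pH 7.4) with protease/phosphatase inhibitors; 20 µg protein on 7.5% SDS-PAGE, nitrocellulose, milk block; probed for HER2 (2.0 µg/mL monoclonal) or HSP72, alkaline-phosphatase secondary, NBT/BCIP development; Ponceau S loading check.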

SK-BR-3 [6] = experiment: Cell cycle arrest in human SKBR3 cells assessed as accumulation at subG1 phase at 0.5 uM after 48 hrs by flow cytometric analysis (reference value: 7 +/- 1%); format: functional
SK-BR-3 [7] = experiment: Cell cycle arrest in human SKBR3 cells assessed as accumulation at G2/M phase at 0.5 uM after 48 hrs by flow cytometric analysis (reference value: 21 +/- 1%); format: functional
SK-BR-3 [8] = experiment: Cell cycle arrest in human SKBR3 cells assessed as accumulation at S phase at 0.5 uM after 48 hrs by flow cytometric analysis (reference value: 19 +/- 6%); format: functional
SK-BR-3 [9] = experiment: Cell cycle arrest in human SKBR3 cells assessed as accumulation at G0/G1 phase at 0.5 uM after 48 hrs by flow cytometric analysis (reference value: 54 +/- 2%); format: functional
Oryctolagus cuniculus [10] = species: Oryctolagus cuniculus; experiment: Inhibition of HSP90 in rabbit reticulocyte lysate assessed as inhibition of heat-denatured luciferase refolding after 30 mins by luminescence plate reader analysis
In short: (§2)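 Rabbit reticulocyte lysate with ATP regeneration (10 mM phosphocreatine, 1 mM ATP, 17.5 IU creatine kinase) preincubated with compound 20 min on ice; firefly luciferase (100 nM) heat-denatured 40 °C 8 min, diluted 10-fold into lysate; 28 °C, triplicate aliquots luminescence-read at 0, 15, 30, 60 min; mean RLU or % of DMSO.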

Oryctolagus cuniculus [11] = species: Oryctolagus cuniculus; experiment: Inhibition of HSP90 in rabbit reticulocyte lysate assessed as inhibition of heat-denatured luciferase refolding at 0.5 uM by luminescence plate reader analysis; settings: TDE = time-dependent effect; in short: as §2
Heat shock protein HSP90 [12] = molecular target: T1, Heat shock protein HSP90; experiment: Inhibition of HSP90 in human MCF7 cells assessed as depletion of total HER2 protein level at 12.5 to 25 uM after 18 hrs by Western blot analysis; format: cell-based; in short: as §1
SK-BR-3 [13] = experiment: Cell cycle arrest in human SKBR3 cells assessed as accumulation at G2/M phase at 12.5 uM after 48 hrs by flow cytometric analysis (reference value: 21 +/- 1%); format: functional
SK-BR-3 [14] = experiment: Cell cycle arrest in human SKBR3 cells assessed as accumulation at G2/M phase at 25 uM after 48 hrs by flow cytometric analysis (reference value: 21 +/- 1%); format: functional
Mus musculus = species: Mus musculus; experiment: Inhibition of HSP90 in mouse 3T3-Y9-B12 cells assessed as activation of HSF1 at 0.78 to 25 uM after overnight incubation by GFP reporter gene assay relative to control; format: cell-based
In short: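 3T3-Y9-B12 mouse fibroblasts carrying a GFP gene under a minimal heat-shock element; near-confluent monolayers given serial dilutions in triplicate wells overnight, DMSO ≤0.25% vehicle, GA 0.5 µM positive control; after PBS wash, fluorescence at 485/525 nm, normalized to DMSO.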

Heat shock protein HSP90 [15] = molecular target: T1, Heat shock protein HSP90; experiment: Inhibition of HSP90 in human SKBR3 cells assessed as aggregation of intracellular HER2 at 25 uM after 18 hrs by DAPI staining-based immunofluorescence microscopic analysis; format: cell-based; settings: SK-BR-3
In short: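 SKBR3 in chamber slides adhered overnight, treated 18 h, fixed 4% paraformaldehyde, permeabilized 1% Triton X-100, goat-serum block; anti-HER2 (20 µg/mL) then Alexa Fluor 488 secondary (2 µg/mL) on ice, DAPI nuclear counterstain; imaged at 160× with identical exposures. GA 0.5 µM positive control.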

SK-BR-3 [16] = experiment: Cell cycle arrest in human SKBR3 cells assessed as accumulation at G0/G1 phase at 25 uM after 48 hrs by flow cytometric analysis (reference value: 54 +/- 2%); format: functional
SK-BR-3 [17] = experiment: Cell cycle arrest in human SKBR3 cells assessed as accumulation at subG1 phase at 12.5 to 25 uM by flow cytometric analysis; format: functional, cell-based; settings: TDE = time-dependent effect
SK-BR-3 [18] = experiment: Cell cycle arrest in human SKBR3 cells assessed as accumulation at S phase at 12.5 uM after 48 hrs by flow cytometric analysis (reference value: 19 +/- 6%); format: functional
SK-BR-3 [19] = experiment: Cell cycle arrest in human SKBR3 cells assessed as accumulation at G0/G1 phase at 12.5 uM after 48 hrs by flow cytometric analysis (reference value: 54 +/- 2%); format: functional
SK-BR-3 [20] = experiment: Cell cycle arrest in human SKBR3 cells assessed as accumulation at subG1 phase at 25 uM after 48 hrs by flow cytometric analysis (reference value: 7 +/- 1%); format: functional
SK-BR-3 [21] = experiment: Cell cycle arrest in human SKBR3 cells assessed as accumulation at subG1 phase at 12.5 uM after 48 hrs by flow cytometric analysis (reference value: 7 +/- 1%); format: functional
SK-BR-3 [22] = experiment: Cell cycle arrest in human SKBR3 cells assessed as accumulation at S phase at 25 uM after 48 hrs by flow cytometric analysis (reference value: 19 +/- 6%); format: functional
Oryctolagus cuniculus [23] = species: Oryctolagus cuniculus; experiment: Inhibition of HSP90 in rabbit reticulocyte lysate assessed as inhibition of heat-denatured luciferase refolding at 100 uM by luminescence plate reader analysis; settings: TDE = time-dependent effect; in short: as §2
SK-BR-3 [24] = experiment: Cell cycle arrest in human SKBR3 cells assessed as accumulation at subG1 phase after 48 hrs by flow cytometric analysis; format: functional, cell-based

Row | EC50 (Heat shock protein HSP90 [3]) | inhibition (Heat shock protein HSP90 [4]) | inhibition (Heat shock protein HSP90 [5]) | inhibition (Oryctolagus cuniculus [10]) | SMILES | growth inhibition (GI) (SK-BR-3 [1]) | IC50 (MCF7) | IC50 (SK-BR-3 [2]) | further results
1 | 41 µM | 40% | 50% | – | COc1ccc(C(=O)Nc2c(OC)c3ccc(O[C@@H]4OC(C)(C)[C@H](OC)[C@@H](O)[C@H]4O)c(C)c3oc2=O)cc1CC=C(C)C | Active | 19 µM | 25 µM | –
2 | – | – | – | Dose-dependent effect | COC1=C2C[C@@H](C)C[C@H](OC)[C@H](O)[C@@H](C)/C=C(\C)[C@H](OC(N)=O)[C@@H](OC)/C=C\C=C(/C)C(=O)NC(=CC1=O)C2=O [GELDANAMYCIN] | – | – | – | Activity (SK-BR-3 [6]): 16%; Activity (SK-BR-3 [7]): 18%; Activity (SK-BR-3 [8]): 10%; Activity (SK-BR-3 [9]): 65%; inhibition (Oryctolagus cuniculus [11]): tde
3 | 24 µM | 40% | 50% | Dose-dependent effect | CO[C@@H]1[C@@H](OC(N)=O)[C@@H](O)[C@H](Oc2ccc3cc(NC(=O)c4ccc(O)c(CC=C(C)C)c4)c(=O)oc3c2C)OC1(C)C | Active | 15 µM | 17 µM | inhibition (Heat shock protein HSP90 [12]): Active; Activity (SK-BR-3 [13]): 9%; Activity (SK-BR-3 [14]): 15%; fold change (FC) (Mus musculus): < 2; inhibition (Heat shock protein HSP90 [15]): Active; Activity (SK-BR-3 [16]): 43%; Activity (SK-BR-3 [17]): tde; Activity (SK-BR-3 [18]): 10%; Activity (SK-BR-3 [19]): 62%; Activity (SK-BR-3 [20]): 48%; Activity (SK-BR-3 [21]): 22%; Activity (SK-BR-3 [22]): 17%; inhibition (Oryctolagus cuniculus [23]): tde; Activity (SK-BR-3 [24]): Dose-dependent effect
4 | 38 µM | 40% | 50% | – | COc1ccc(C(=O)Nc2c(OC)c3ccc(O[C@@H]4OC(C)(C)[C@H](OC)[C@@H](OC(N)=O)[C@H]4O)c(C)c3oc2=O)cc1CC=C(C)C | Active | 18 µM | 19 µM | –
